The values below come from paper PMC4973383 (Acta Pharmacologica Sinica, 2016).

For data set [1], the system named is HCT8/ADR cells. In words: In vitro cytotoxicity, MTT assay. The conditions noted are these: 48 h, concentration up to 20 μg/mL. It is filed as cell-based, human. The gist of the method:
(§1)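 HCT8 and HCT8/ADR cells were grown in RPMI-1640 with 10% FBS, streptomycin and penicillin at 37 °C under 5% CO₂. Cells were seeded at 5×10^3 per well and grown 24 h, then exposed to varying concentrations of test nanoparticles or free Dox for 48 h. MTT (5 mg/mL stock) was added for a further 4 h, then DMSO. Absorbance was read at 490 nm and viability calculated. Run in triplicate.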
(In general: Formazan colour is commonly taken as a measure of viable cells.)

In another data set the test system is BALB/c-nu nude mice. In words: Preliminary treatment safety in tumor-bearing nude mice. In kind it is in vivo. The method in brief: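 Female BALB/c-nu nude mice aged 3-4 weeks received 1×10^6 HCT8/ADR cells subcutaneously on the back. They were randomised into five groups of six: PBS, test nanoparticles or Dox given peritumorally, and test nanoparticles or Dox given intravenously. Dosing started at about 100 mm³ tumour volume, at 2 mg/kg Dox-equivalent every two days over 22 d. Body weight was monitored. At endpoint, organs were weighed, organ coefficient was taken as organ weight/body weight×100%, and histology was done.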

The subject of a further data set is HCT8 cells. As to the kind of experiment: In vitro cytotoxicity, MTT assay. In kind it is cell-based, human. To be noted: 48 h, Dox-equivalent concentration. The method in brief:
as §1

In data set [2] the test system is HCT8/ADR cells. As to the kind of experiment: Intranuclear distribution by confocal microscopy. In kind it is cell-based, human. To be noted: 4 h incubation, DAPI counterstain. The gist of the method: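 HCT8/ADR cells were seeded at 2×10^4 per well in RPMI-1640 with 10% FBS and grown 24 h. They were incubated 4 h with test nanoparticles or free Dox, washed twice in ice-cold PBS, and fixed in fresh 4% paraformaldehyde for 15 min at room temperature. Nuclei were counterstained with DAPI and imaged by confocal laser scanning microscopy for Dox fluorescence.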

Data set [3] relates to HCT8/ADR cells. In words: Effect of verapamil. To be noted: HCT8/ADR cells pretreated with verapamil 50 μmol/L for 2 h; drug incubation 1 h or 2 h; flow cytometry. In kind it is cell-based, human.

With `COc1cccc2c1C(=O)c1c(O)c3c(c(O)c1C2=O)C[C@@](O)(C(=O)CO)C[C@@H]3O[C@H]1C[C@H](N)[C@H](O)[C@H](C)O1` [Dox, Doxorubicin], the “antitumor activity (cytotoxicity)” value in the data set on HCT8/ADR cells [1] is “ineffective”. In addition, the body weight change result in the data set on BALB/c-nu nude mice (Dox dose 2 mg/kg per two days over 22 d, nude mice bearing HCT8/ADR tumor) was “remarkable body weight loss”. The “histological examination of major organs” value in the data set on BALB/c-nu nude mice (at experimental endpoint, 22 d) was “degeneration and edema and focal cytolysis necrosis in the liver and spleen”. In addition, the “organ coefficient of liver and spleen” value with BALB/c-nu nude mice (iv, at experimental endpoint, 22 d) is recorded as “reduced markedly”. Also, the “IC50 (cell proliferation)” value in the data set with HCT8 cells is listed as “approximately 1 μg/mL”. The “Dox-related red fluorescence, intranuclear accumulation” value in the data set on HCT8/ADR cells [2] was “hardly observed”. In addition, in the data set on HCT8/ADR cells [3], the “change of uptake efficiency after verapamil” value is “clearly increased uptake efficiency”.
